Sampled rows, rich in hits. Any-hit rate of the full collection: about 1.9%.
DDE Tn6 FP inh = DD(E)-Tn6 binding inhibition, primary FP screen | Fibrin DD(E) TRITC-Tn6 fluorescence polarization displacement | inhibition, % at 8.3 µM | actives 0.21% (n = 370,000) | P02675;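 active = inhibition above a per-campaign cutoff: mean of compounds within control limits plus 3 SD, cut at about 15% in these data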;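 note: 0% = median of all compound wells on the plate and 100% = blocking peptide control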
UHRF1 MBD2 ctr = blocks human UHRF1 binding to methylated DNA; Q96T88; UHRF1 binding to methylated oligo, TR-FRET; actives 0.75% (n = 370,000); inhibition, % at 4.4 µM; in the data active = inhibition above about 21%;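 note: UHRF1 SRA domain binding a hemimethylated CpG hairpin DNA probe; 0% = median of test compound wells and 100% = reference inhibitor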
MBD2 inh = inhibitors of human MBD2 binding to methylated oligonucleotide; actives 0.31% (n = 370,000); inhibition, % at 4.4 µM; AID 686964; TR-FRET; Q9UBB5; in the data active = inhibition above about 13%
Target sequence (Q9UBB5 whole entry, looked up): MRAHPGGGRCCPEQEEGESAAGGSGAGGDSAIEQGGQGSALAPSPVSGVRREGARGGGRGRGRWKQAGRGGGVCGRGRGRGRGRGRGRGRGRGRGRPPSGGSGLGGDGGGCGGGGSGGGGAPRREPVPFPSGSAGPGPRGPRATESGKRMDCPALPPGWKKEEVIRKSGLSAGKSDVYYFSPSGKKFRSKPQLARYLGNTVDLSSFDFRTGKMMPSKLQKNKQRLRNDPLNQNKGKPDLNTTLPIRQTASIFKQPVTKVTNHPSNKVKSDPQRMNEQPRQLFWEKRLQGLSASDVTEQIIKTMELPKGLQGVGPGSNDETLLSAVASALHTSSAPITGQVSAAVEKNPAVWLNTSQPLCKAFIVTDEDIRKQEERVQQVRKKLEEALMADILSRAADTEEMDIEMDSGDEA
Tn7 DDE FP = inhibitors of Tn7 peptide binding to human fibrin DD(E); AID 720508; inhibition, % at 8.3 µM; actives 0.13% (n = 370,000); FP displacement of FITC-Tn7 peptide from fibrin DD(E); 0% = median of compound wells per plate; P02675;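 active = inhibition above the mean of compounds falling within the control limits plus 3 SD of them, cut at about 14% in these data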;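 note: 0% = plate median of compound wells and 100% = 10 µM Aha-Tn7 peptide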
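Assay system: human fibrin DD(E) protein / Input: 2 µM fibrin DD(E) / Benchmarks: high control of 10 µM Aha-Tn7 peptide / Measured by: fluorescence polarization of the labelled Tn7 tracer / Medium: Tris buffer with calcium and detergent, pH 7.8 / Timing: 10 min compound pre-incubation, 3 h probe incubation at room temperature / Repeats: one replicate per compound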
TDP2 inh = TDP2 (human) inhibition, absorbance primary screen; inhibition, % at 12.8 µM; recombinant TDP2, T5PNP hydrolysis, p-nitrophenol absorbance 415 nm; actives 0.34% (n = 370,000); O95551;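 active = inhibition above the mean of all tested compounds plus 3 SD, set per campaign, cut at about 25% in these data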;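 note: 0% = DMSO with enzyme and 100% = buffer with substrate but no TDP2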
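Incubation: 2 h at 37 °C; Test system: recombinant human TDP2; Quantity: enzyme 120 nM; Read-out basis: percent inhibition; Medium: 50 mM Tris-HCl pH 7.5 with Mg2+, KCl, DTT, BSA; Repeats: single replicate; Compound: 12.8 µM single point, 1% DMSO; Signal: epi absorbance; Reagent: 5 mM T5PNP chromogenic substrate; Benchmarks: no-enzyme high, DMSO-plus-enzyme low.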
LEDGF integ inh = blocks HIV-1 LEDGF/p75-dependent DNA integration | TR-FRET IN-LEDGF/p75 DNA integration, Eu/Cy5 | inhibition, % at 3.7 µM | actives 0.64% (n = 370,000);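 active = inhibition above the screen-wide mean plus 3 SD, cut at about 13% in these data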;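 note: signal is the Cy5 over europium emission ratio at 671 and 618 nm; 0% = plate median of compound wells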
An asterisk follows results filed as active; + = active, no number.

SMILES	DDE Tn6 FP inh	UHRF1 MBD2 ctr	MBD2 inh	Tn7 DDE FP	TDP2 inh	LEDGF integ inh
C=C(C)Cn1c(N(CCO)Cc2ccccc2)nc2c1c(=O)[nH]c(=O)n2C	-12	84*	3	-11	11	4
Cc1cc2c(cc1C)C(c1ccccc1Br)CC(=O)N2 (centres undefined)	0	23*	10	-3	-1	10
CCOC(=O)[C@@]12CCCC3=C1N(CCC3)C(=O)[C@H]2CC(=O)N1CCCCC1	-7	-1	-1	-7	1	-1
Cc1c(NC(=O)/C=C/c2cn(-c3ccccc3)nc2-c2ccc(F)cc2)c(=O)n(-c2ccccc2)n1C	1	47*	-4	-4	-10	4
Cc1ccc(OCC(=O)c2cc(C)c(C)cc2C)c([N+](=O)[O-])n1	2	-6	0	3	-7	3
O=C(/C=C/c1ccco1)Nc1cccc(NC(=O)/C=C/c2ccco2)n1	-9	21*	11	-2	-9	11
CCOc1cc(C(=O)Nc2ccc3c(c2)OCO3)ccc1OC(F)F	4	23*	9	1	4	5
COc1cccc(CNc2cccc3cccnc23)c1O	11	-10	-9	1	9	9
COCc1[nH]nc2c1C(c1ccc(Br)cc1)N(c1ccc(OC)cc1)C2=O (centres undefined)	2	1	3	9	7	0
Cc1nn(C)c(Cl)c1NC(=O)OCc1ccc(Cl)cc1Cl	2	53*	1	6	-19	5
O=C1CCCCC1CCS(=O)(=O)NCc1ccccc1 (centres undefined)	11	16	3	3	10	0
COc1cc2c(cc1OC)CN(C(=O)CCOc1ccccc1)CC2	-3	-1	3	-6	9	1
COc1ccc(-c2coc3c(C(=O)NC4CCCCC4)cccc23)c(C)c1	1	-1	-5	10	-12	-3
Cc1cc(C)cc(C(=O)Nc2ccc(N3CCCC3)cc2)c1	0	47*	1	7	-2	-3
COc1ccc(C2CC(=O)C(c3cc(OC)c(OC)c(OC)c3)=CN2Cc2ccccc2)cc1 (centres undefined)	-1	2	2	-5	2	3
O=C(C1CCN(S(=O)(=O)c2cnc[nH]2)CC1)N1CCc2ccccc2C1	2	30*	-2	-1	-2	-2
CSCCC(NC(=O)c1ccccc1)C(=O)OCC(=O)NCc1ccco1 (centres undefined)	1	27*	-4	-7	-10	3
COc1cc(NCCCCC(C)N)c2nccc(C)c2c1 (centres undefined)	1	-1	-9	0	9	12
O=C(c1ccccc1)N1CCN(Cc2ccccc2)CC1	5	4	1	-5	12	4
COC(=O)[C@]12C[C@H](CC(=O)N3CCN(C(=O)C4CC4)CC3)C(=O)N(Cc3ccco3)C1=C[C@H](COCc1ccccc1)O[C@@H]2C	6	1	3	1	-1	0
Cc1ncc(CO)c(/C=N/NC(=O)c2cc(Br)ccc2O)c1O	-2	24*	0	4	-1	-8
CCCCCn1cc(CCC(=O)Nc2ccc(N(C)c3ccccn3)cc2)c2ccccc21	-1	-2	-5	3	0	1
CN1CC[C@@H]2CN(S(=O)(=O)c3ccccc3)[C@H](c3ccccc3Br)C[C@@H]21	0	-2	0	-3	-4	5
Cn1cc(S(=O)(=O)Oc2ccccc2)c(=O)n(C)c1=O	-1	28*	4	2	1	-6
CCN(c1ccccc1)S(=O)(=O)c1cc(C(=O)OCC(=O)c2c(N)n(C)c(=O)n(C)c2=O)ccc1C	-9	32*	12	-2	-5	1
SMILES	DDE Tn6 FP inh	UHRF1 MBD2 ctr	MBD2 inh	Tn7 DDE FP	TDP2 inh	LEDGF integ inh
CC(C)NC(=O)c1c(CSc2ccccc2)noc1C(=O)NCc1ccccc1	4	22*	-2	0	-3	1
Cc1cccc(CC(=O)NCCn2c(C)cc3ccccc32)c1	9	0	-2	4	0	1
CCCCCCCCN1C(=O)[C@@H](CC(=O)NCc2cccs2)C[C@@]2(C(=O)OC)C1=C[C@H](C1CCCC1)O[C@@H]2C	3	6	3	9	-4	-2
Cc1c(NC(=O)C(C)NCC2CCCO2)c(=O)n(-c2ccccc2)n1C (centres undefined)	5	38*	-3	-1	-1	0
O=C(COC(=O)c1ccccc1Nc1ccccc1)NCc1ccco1	1	21*	-1	0	0	-3
COc1cc(NC(=O)CN2C(=O)COc3ccccc32)cc(OC)c1	-3	21*	-3	-3	6	-4
O=C(O)c1cccc(-n2cccc2/C=C2\NC(=O)N(Cc3ccc(F)cc3)C2=O)c1	6	9	1	4	5	2
Cc1ccc(-n2c(SCC(=O)c3ccc4ccccc4c3)nnc2-c2cccnc2)cc1	-1	0	0	7	-1	-2
CN(C)c1oc(-c2ccc(Cl)cc2)nc1S(=O)(=O)c1ccccc1	-1	25*	10	0	5	1
NC(=O)c1ncn([C@@H]2O[C@H](C(=O)Nc3ccc(Oc4ccccc4)nc3)[C@@H](O)[C@H]2O)n1	5	1	-3	4	-5	1
COc1cc(NC(=O)c2cccnc2)ccc1-c1cc2ccccc2oc1=O	3	0	0	-4	-4	7
COC(=O)[C@]12C[C@H](CC(=O)N3CCC(c4ccccc4)CC3)C(=O)N(Cc3ccc4c(c3)OCO4)C1=C[C@H](C(C)(C)C)O[C@@H]2C	-5	0	-6	-8	-12	4
CCN(CC)C(=O)N1CCN(C(=O)N(CC)CC)CC1	4	3	1	8	3	-1
Cc1ccc(C)c2[nH]c(=O)c(CN(Cc3ccc4c(c3)OCO4)Cc3nnnn3Cc3ccco3)cc12	-9	4	2	-3	-2	18*
CC1CCN(C(=S)NC(=O)c2ccccc2)CC1	4	38*	-4	-1	-14	-1

Screens as filed in PubChem.
